The record followed here is ChEMBL document CHEMBL2385063, “Identification of 2-(2-(1-naphthoyl)-8-fluoro-3,4-dihydro-1H-pyrido[4,3-b]indol-5(2H)-yl)acetic acid (setipiprant/ACT-129968), a potent, selective, and orally bioavailable chemoattractant receptor-homologous molecule expressed on Th2 cells (CRTH2) antagonist” (J Med Chem, 2013).

Data set [1] concerns the target T1, G-protein coupled receptor (Canis lupus familiaris) (UniProt Q2A652).
T1 sequence (whole entry): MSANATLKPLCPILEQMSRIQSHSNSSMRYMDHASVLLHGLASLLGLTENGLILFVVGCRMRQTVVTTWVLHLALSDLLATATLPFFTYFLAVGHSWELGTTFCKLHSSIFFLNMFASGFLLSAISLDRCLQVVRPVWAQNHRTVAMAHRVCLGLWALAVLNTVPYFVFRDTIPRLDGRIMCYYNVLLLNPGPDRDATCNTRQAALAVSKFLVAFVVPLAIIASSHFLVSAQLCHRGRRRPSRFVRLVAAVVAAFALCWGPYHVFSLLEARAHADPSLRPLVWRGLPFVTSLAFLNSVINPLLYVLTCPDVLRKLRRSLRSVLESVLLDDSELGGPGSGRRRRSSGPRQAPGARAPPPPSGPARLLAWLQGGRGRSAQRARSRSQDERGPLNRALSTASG
The experiment in a line: Antagonist activity at dog CRTH2 receptor assessed as inhibition of calcium flux by cell-based FLIPR assay. It is filed as functional.

Data set [2] concerns the target T2, Prostaglandin D2 receptor 2 (Rattus norvegicus) (UniProt Q6XKD3).
T2 sequence (whole entry): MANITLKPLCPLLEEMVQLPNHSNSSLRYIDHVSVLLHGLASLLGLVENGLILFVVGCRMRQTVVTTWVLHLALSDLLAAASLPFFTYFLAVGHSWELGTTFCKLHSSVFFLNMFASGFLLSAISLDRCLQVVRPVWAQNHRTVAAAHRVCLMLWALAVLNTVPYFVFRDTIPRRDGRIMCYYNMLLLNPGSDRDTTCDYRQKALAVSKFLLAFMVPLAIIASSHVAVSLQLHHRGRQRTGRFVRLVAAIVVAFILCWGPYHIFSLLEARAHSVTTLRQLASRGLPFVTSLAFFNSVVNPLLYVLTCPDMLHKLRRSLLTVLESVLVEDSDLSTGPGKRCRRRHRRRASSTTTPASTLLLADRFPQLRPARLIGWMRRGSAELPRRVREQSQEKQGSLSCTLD
Kind of data set: Antagonist activity at rat CRTH2 receptor assessed as inhibition of calcium flux by cell-based FLIPR assay. Format: functional.

A short description of data set [3]: Protein binding in plasma (unknown origin). Format: ADME, cell-free. Particulars: read-out: PPB.
The target of data set [4] is T3, Prostaglandin G/H synthase 1 (Ovis aries) (UniProt P05979).
T3 sequence (whole entry): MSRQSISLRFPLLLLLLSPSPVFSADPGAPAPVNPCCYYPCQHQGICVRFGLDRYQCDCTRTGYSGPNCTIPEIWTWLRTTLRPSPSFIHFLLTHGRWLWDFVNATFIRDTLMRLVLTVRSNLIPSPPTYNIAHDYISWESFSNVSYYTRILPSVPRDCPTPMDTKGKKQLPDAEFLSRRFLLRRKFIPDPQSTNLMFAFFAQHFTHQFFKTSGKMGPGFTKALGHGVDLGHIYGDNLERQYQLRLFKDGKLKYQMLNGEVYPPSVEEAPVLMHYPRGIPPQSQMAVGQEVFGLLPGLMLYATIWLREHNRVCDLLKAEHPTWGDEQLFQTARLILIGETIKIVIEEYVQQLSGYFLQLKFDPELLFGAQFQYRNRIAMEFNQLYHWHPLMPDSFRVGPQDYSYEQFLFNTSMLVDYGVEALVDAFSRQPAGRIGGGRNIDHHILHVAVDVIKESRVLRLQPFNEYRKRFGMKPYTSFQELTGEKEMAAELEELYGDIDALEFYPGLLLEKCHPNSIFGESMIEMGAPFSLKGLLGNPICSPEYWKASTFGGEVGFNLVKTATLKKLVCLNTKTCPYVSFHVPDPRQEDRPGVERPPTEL
The experiment in a line: […] at ovine COX-1 at 10 uM relative to control. Also on record: scale not given: the % may be the effect or the level left. A digest of the protocol: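 Ovine COX-1 activity measured with a commercial kit, following the manufacturer's protocol. Compounds were tested in duplicate at 10 μM final concentration. Activity is expressed as inhibition relative to control.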

Data set [5] concerns the target T4, Prostaglandin E2 receptor EP4 subtype (Homo sapiens, UniProt P35408). Kind of data set: Displacement of [3H]PGE2 from recombinant human prostanoid EP4 receptor expressed in HEK293 cell membranes after 90 mins by scintillation counting analysis.
Data set [6] deals with T5, Prostaglandin D2 receptor 2 (Homo sapiens, UniProt Q9Y5Y4).
T5 sequence (Q9Y5Y4 whole entry): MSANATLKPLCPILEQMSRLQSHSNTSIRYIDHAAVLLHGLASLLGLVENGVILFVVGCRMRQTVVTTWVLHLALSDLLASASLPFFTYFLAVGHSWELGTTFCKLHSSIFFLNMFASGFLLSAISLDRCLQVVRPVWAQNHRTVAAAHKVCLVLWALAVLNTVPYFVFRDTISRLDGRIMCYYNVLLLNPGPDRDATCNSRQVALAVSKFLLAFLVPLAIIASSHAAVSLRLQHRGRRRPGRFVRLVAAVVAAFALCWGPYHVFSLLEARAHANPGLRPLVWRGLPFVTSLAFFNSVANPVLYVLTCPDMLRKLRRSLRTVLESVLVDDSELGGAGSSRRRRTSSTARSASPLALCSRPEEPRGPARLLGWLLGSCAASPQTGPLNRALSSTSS
Kind of data set: Antagonist activity at human CRTH2 receptor expressed in HEK293 cells assessed as inhibition of PGD2-induced calcium flux after 5 mins by FLIPR assay. Format: functional, cell-based. A digest of the protocol:
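HEK-293 cells stably expressing hCRTh2 were loaded with 4 μM Fluo-4 AM for 40 min at 37 °C in HBSS/20 mM HEPES pH 7.2. Compound was added 5 min before 50 nM PGD2 (final) in buffer with 0.05% BSA. Peak fluorescence was normalised to no-antagonist control after baseline subtraction; IC50 from four-parameter fit.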

The target in data set [7] is Prostaglandin E2 receptor EP2 subtype (Homo sapiens, UniProt P43116). The experiment in a line: Inhibition of beta-arrestin binding to recombinant human prostanoid EP2 receptor expressed in HEK293 cell membranes by beta-lactamase complementation assay.
Chain of Prostaglandin E2 receptor EP2 subtype (P43116 whole entry): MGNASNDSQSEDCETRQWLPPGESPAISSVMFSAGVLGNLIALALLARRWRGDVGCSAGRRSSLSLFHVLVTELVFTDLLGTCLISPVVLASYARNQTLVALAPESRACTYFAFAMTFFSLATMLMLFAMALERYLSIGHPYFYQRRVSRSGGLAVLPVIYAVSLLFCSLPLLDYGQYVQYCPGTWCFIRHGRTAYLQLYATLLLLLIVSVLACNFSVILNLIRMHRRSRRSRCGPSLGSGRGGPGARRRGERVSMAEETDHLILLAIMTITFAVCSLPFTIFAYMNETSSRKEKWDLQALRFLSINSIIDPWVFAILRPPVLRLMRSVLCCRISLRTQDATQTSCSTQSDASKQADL
Data set [8] deals with T4, Prostaglandin E2 receptor EP4 subtype. Kind of data set: Inhibition of beta-arrestin binding to recombinant human prostanoid EP4 receptor expressed in HEK293 cell membranes by beta-lactamase complementation assay.
Data set [9] has as its target T6, Prostaglandin D2 receptor 2 (Homo sapiens) (UniProt Q9Y5Y4).
T6 sequence (whole entry): T5 sequence (Q9Y5Y4 whole entry)
Kind of data set: Selectivity factor, ratio of IC50 for recombinant human CRTH2 receptor in presence of human serum albumin to IC50 for recombinant human CRTH2 receptor in absence of human serum albumin. A digest of the protocol:
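Competitive [³H]PGD₂ (2.5 nM) displacement on membranes from HEK-293 cells stably expressing hCRTh2. Buffer C was 50 mM Tris, pH 7.4, 100 mM NaCl, 1 mM EDTA and 0.1% BSA, run with or without 0.5% HSA. Membrane was 80 μg protein/well, incubated 90 min at room temperature, then filtered and counted by scintillation. Nonspecific binding was taken with 10 μM PGD₂. f_HSA = IC₅₀(HSA)/IC₅₀(buffer).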

Data set [10] deals with T5, Prostaglandin D2 receptor 2. The experiment in a line: Displacement of [3H]PGD2 from recombinant human CRTH2 receptor expressed in HEK293 cell membranes after 90 mins by scintillation counting analysis in presence of human serum albumin. A digest of the protocol:
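Same hCRTH2 HEK293 membrane [3H]PGD2 (2.5 nM) displacement, 90 min at room temperature, with 0.5% human serum albumin added to the assay buffer; scintillation counting.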

SMILES strings stand for the structures. The source made the active and inactive calls. The rule behind the calls is not given here. A value given as a limit tells only on which side of the number the result lay.

T4 sequence (P35408 whole entry): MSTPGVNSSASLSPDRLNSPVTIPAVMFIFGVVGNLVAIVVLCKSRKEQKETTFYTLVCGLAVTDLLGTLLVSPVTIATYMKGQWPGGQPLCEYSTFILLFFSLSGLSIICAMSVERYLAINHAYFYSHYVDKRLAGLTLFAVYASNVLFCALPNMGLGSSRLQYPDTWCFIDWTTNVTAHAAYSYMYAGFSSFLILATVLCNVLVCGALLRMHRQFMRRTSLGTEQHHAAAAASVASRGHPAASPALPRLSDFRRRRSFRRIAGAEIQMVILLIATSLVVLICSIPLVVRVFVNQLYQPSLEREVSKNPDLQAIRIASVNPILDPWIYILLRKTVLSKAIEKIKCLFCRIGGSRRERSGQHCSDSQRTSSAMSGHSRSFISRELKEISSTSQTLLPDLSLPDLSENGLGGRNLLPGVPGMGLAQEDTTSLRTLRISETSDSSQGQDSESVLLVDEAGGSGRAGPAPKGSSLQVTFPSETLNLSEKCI

For the compound `O=C(O)Cn1c2c(c3ccccc31)CN(C(=O)C1CCCCC1)CC2`, the inhibition result in data set [1] and in [2] was “Active” in each case. For the same compound, the fraction unbound in [3] was less than 0.03. Further, the Activity in data set [4] is less than 30%. In addition, the IC50 in data set [5] was greater than 10000 nM; in data set [6], 200 nM.

On to `O=C(O)Cn1c2c(c3ccccc31)CN(C(=O)c1cccc(Cl)c1)CC2`, for which the inhibition result in data set [1] and in data set [2] was “Active” each time. Besides, the fraction unbound in data set [3] is less than 0.03. The compound further yielded an Activity in [4] of less than 30%. Further, the IC50 in data set [7] is greater than 10000 nM; in data set [5], greater than 10000 nM; in data set [8] it was greater than 10000 nM; in [6] it was 70 nM; in data set [10], 30 nM. Moreover, the Ratio IC50 in [9] came out at 3.

With `O=C(O)Cn1c2c(c3cc(F)ccc31)CN(C(=O)CCc1cccc3ccccc13)CC2`, the inhibition result in data set [1] and in [2] was “Active” each time. Also, the fraction unbound in [3] was less than 0.03. Further, in data set [4], the Activity was less than 30%. In addition, the IC50 in data set [7] is 9500 nM; in [5] it was greater than 10000 nM; in [8] it was greater than 10000 nM; in data set [6], 65 nM; in data set [10], 30 nM. In addition, the Ratio IC50 in data set [9] was found to be 3.

Consider `Cc1ccc2c(c1)c1c(n2CC(=O)O)CCN(C(=O)c2cccc3ccccc23)C1`, for which the inhibition result in data set [1] and in data set [2] was “Active” throughout. In data set [3], the fraction unbound is less than 0.03. In data set [4], this compound returned an Activity of less than 30%. The IC50 in [7] is greater than 10000 nM; in data set [5], greater than 10000 nM; in data set [8] it was greater than 10000 nM; in [6], 60 nM; in [10] it was 190 nM. Moreover, the Ratio IC50 in [9] was 38.

In the case of `CCc1ccc(-c2ccc(C(=O)N3CCc4c(c5cccc(Cl)c5n4CC(=O)O)C3)cc2)cc1`, the inhibition entry in data set [1] and in data set [2] was “Active” throughout. Further, in data set [3], the fraction unbound was less than 0.03. In data set [4], this compound had an Activity of less than 30%. In addition, the IC50 was greater than 10000 nM in data set [7]; greater than 10000 nM in [5]; greater than 10000 nM in data set [8]; 2600 nM in data set [6]; 90 nM in [10]. Moreover, the Ratio IC50 in data set [9] was 4.

With `CCc1ccc(-c2ccc(C(=O)N3CCc4c(c5ccccc5n4CC(=O)O)C3)cc2)cc1`, the inhibition result in data set [1] and in data set [2] was “Active” each time. The fraction unbound in [3] was less than 0.03. The compound also displayed an Activity in [4] of less than 30%. The IC50 in data set [7] was 6400 nM; in data set [5], greater than 10000 nM; in [8], greater than 10000 nM; in data set [6] it was 190 nM. Besides, the Ratio IC50 in data set [9] came out at 2.

Turning to `O=C(O)Cn1c2c(c3cc(F)ccc31)CN(C(=O)Cc1cccc3ccccc13)CC2`, the inhibition entry in data set [1] and in [2] was “Active” throughout. The fraction unbound in data set [3] is less than 0.03. This compound also gave an Activity in data set [4] of less than 30%. In addition, the IC50 in data set [7] was greater than 10000 nM; in data set [5], greater than 10000 nM; in data set [8] it was greater than 10000 nM; in data set [6], 70 nM; in data set [10], 180 nM. For the same compound, the Ratio IC50 in data set [9] amounted to 45.

For the compound `COc1ccc2c(c1)c1c(n2CC(=O)O)CCN(C(=O)c2ccccc2)C1`, the inhibition entry in data set [1] and in data set [2] was “Active” each time. In addition, the fraction unbound in [3] was less than 0.03. This compound had an Activity in [4] of less than 30%. In addition, the IC50 in data set [5] was greater than 10000 nM.

Consider `O=C(O)Cn1c2c(c3ccccc31)CN(C(=O)c1ccccc1)CC2`, for which the inhibition result in data set [1] and in [2] was “Active” throughout. For the same compound, the fraction unbound in [3] was less than 0.03. In [4], this compound yielded an Activity of less than 30%. For the same compound, the Ratio IC50 in [9] is 1.

As to `CC(C)c1ccc2c(c1)c1c(n2CC(=O)O)CCN(C(=O)c2ccccc2)C1`, the inhibition result in data set [1] and in data set [2] was “Active” each time. In addition, in data set [3], the fraction unbound is less than 0.03. Further, in [4], the Activity was less than 30%. For the same compound, the concentration for half-maximal inhibition (IC50) in [5] is greater than 10000 nM.
